Measured values from different studies.
Cell line: MCF7
Read-out: cell growth or viability

| Compound | method | time | IC50 |
| --- | --- | --- | --- |
| O=Cc1ccc(CO)o1 | WST-1 | 48 h | 46.2 µM |
| c1cc2c(cc1CNCC1CCNCC1)OCO2 | MTT | 72 h | > 100 µM |
| CSc1ccc(-c2nc3ccc(C)cc3[nH]2)cc1 | MTT | 48 h | 45 µM |
| Cc1ccc2c(Cl)cc(Cl)c(O)c2n1 | MTT | 48 h | > 100 µM |
| O=C(NC(=S)NCCCNC(=S)NC(=O)c1ccc2ccccc2c1)c1ccc2ccccc2c1 | – | 48 h | 1.12 µM |
| C=CCn1c(-c2ccc(Cl)c(Cl)c2)nc2ccccc21 | MTT | – | 50 µM |
| COc1ccc(Nc2nc(-n3nc(C)cc3C)nc(-n3nc(C)cc3C)n2)cc1 | MTT | 72 h | 12 µM |
| O=S(=O)(NN=Cc1cn(CCN2CCOCC2)c2ccccc12)c1ccc2ccccc2c1 | MTT | 48 h | 29.9 µM |
| Cc1ccc2nc(-c3cccnc3)[nH]c2c1 | MTT | 48 h | 51.1 µM |
| Cc1ccc(O)c(/C=N/c2nc(Oc3ccccc3)nn2-c2ccc(C(=O)O)cc2)c1 | MTT | – | 30.3 µM |
| COc1ccc(C2=N[C@@H](c3ccc(Cl)cc3)[C@@H](c3ccc(Cl)cc3)N2C(=O)N2CCNC(=O)C2)c(OC(C)C)c1 | MTT | 48 h | 11 µM |
| CN(C)C/C=N/NC(=O)Nc1cc2c(Nc3ccc(F)c(Cl)c3)ncnc2cc1O[C@H]1CCOC1 | MTT | 72 h | 5.72 µM |
| c1ccc2[nH]c(-c3ccc4c(c3)OCO4)nc2c1 | MTT | 48 h | > 100 µM |
| Oc1ccc(-c2ccc3ncnc(Nc4cccc(C(F)(F)F)c4)c3c2)cc1 | MTT | 24 h | 6.19 µM |
| C#Cc1cccc(Nc2ncnc3cc(OCCOC)c(OCCOC)cc23)c1 | MTT | – | 3.16 µM |
| COc1cccc2c1C(=O)c1c(O)c3c(c(O)c1C2=O)C[C@@](O)(C(=O)CO)C[C@@H]3O[C@H]1C[C@H](N)[C@H](O)[C@H](C)O1 | MTT | 48 h | 3.1 µM |
| COc1cccc2c1C(=O)c1c(O)c3c(c(O)c1C2=O)C[C@@](O)(C(=O)CO)C[C@@H]3O[C@H]1C[C@H](N)[C@H](O)[C@H](C)O1 | MTT | – | 3.39 µM |
| Cc1cc(=O)[nH]c(=O)n1Cc1cn(-c2c3ccccc3nc3ccccc23)nn1 | MTT | – | 2.7 µM |
| COc1cc(CNCC2CCNCC2)ccc1OCc1cccc(C)c1 | MTT | 72 h | > 100 µM |
| O=C1Nc2c(C(F)(F)F)cccc2C1(c1ccc(OC(F)(F)F)cc1)c1c(F)cc(O)cc1F (stereo not drawn) | resazurin | 24 h | 0.549 µM |
| Nc1ncnc2c1ncn2[C@@H]1O[C@H](CO)[C@@H](O)[C@H]1O | WST-1 | 48 h | 48.3 µM |
| c1ccc2cc(-c3nnc(NC4CCCCC4)[nH]3)ccc2c1 | – | 48 h | 1.75 µM |
| CC(=O)O[C@H]1C(=O)[C@@]2(C)[C@H]([C@H](OC(=O)c3ccccc3)[C@]3(O)C[C@H](OC(=O)[C@H](O)[C@@H](NC(=O)c4ccccc4)c4ccccc4)C(C)=C1C3(C)C)[C@]1(OC(C)=O)CO[C@@H]1C[C@@H]2O | – | – | 1 µg/mL |
| c1cnc2c(c1)ccc1cccnc12 | MTT | 48 h | > 50 µM |

| Compound | method | time | IC50 |
| --- | --- | --- | --- |
| CCN(CC)CCCn1cccc1/C=N/NC(=O)Nc1cc2c(Nc3ccc(F)c(Cl)c3)ncnc2cc1O[C@H]1CCOC1 | MTT | 72 h | 2.49 µM |
| COc1cccc(-c2nc3ccccc3n2Cc2ccccc2)c1 | MTT | – | 24.8 µM |
| CN1CCN(CCCn2cccc2/C=N/NC(=O)Nc2cc3c(Nc4ccc(F)c(Cl)c4)ncnc3cc2O[C@H]2CCOC2)CC1 | MTT | 72 h | 2.12 µM |
| CSc1nc(/N=C/c2cc(C)ccc2O)n(-c2ccc(C(=O)O)cc2)n1 | MTT | – | 23.9 µM |
| O=C(N/N=C/c1cccn1CCCN1CCCC1)Nc1cc2c(Nc3ccc(F)c(Cl)c3)ncnc2cc1O[C@H]1CCOC1 | MTT | 72 h | 2.41 µM |
| COc1c2c(cc3c1OCO3)[C@]13C=C[C@H](OC)C[C@H]1N(C2)C[C@H]3OC(=O)c1cccc(C)c1 | WST-1 | – | > 10 µM |
| O=S(=O)(NN=Cc1cn(CCN2CCOCC2)c2ccccc12)c1ccccc1 | MTT | 48 h | 73.2 µM |
| COc1cc2ncnc(Nc3ccc(F)c(Cl)c3)c2cc1NC(=O)N/N=C/CN(C)C | MTT | 72 h | 5.38 µM |
| CS(=O)(=O)c1ccc(-n2cc(/C=N/N=c3\[nH]c(-c4ccc([N+](=O)[O-])cc4)cs3)c(-c3ccc(Br)cc3)n2)cc1 | MTT | 48 h | 35.7 µM |
| COc1cccc2c1C(=O)c1c(O)c3c(c(O)c1C2=O)C[C@@](O)(C(=O)CO)C[C@@H]3O[C@H]1C[C@H](N)[C@H](O)[C@H](C)O1 | – | 48 h | 1.2 µM |
| O=[N+]([O-])c1ccc(-c2csc(Nc3ccc4c(O)ncnc4c3)n2)cc1 | MTT | – | 3.09 µM |
| CCCCc1ccc2[nH]c(NC(=O)OC)nc2c1 | CCK-8 | 72 h | 0.0996 µM |
| O=C(N/N=C/CN1CCOCC1)Nc1cc2c(Nc3ccc(F)c(Cl)c3)ncnc2cc1O[C@H]1CCOC1 | MTT | 72 h | 1.08 µM |
| CSc1nc(/N=C/c2cc(Br)ccc2O)n(-c2ccc(C(=O)O)cc2)n1 | MTT | – | 31.3 µM |
| Cc1ccc2nc(-c3c4ccccc4cc4ccccc34)[nH]c2c1 | MTT | 48 h | 39 µM |
| COc1cc2ncnc(Nc3ccc(F)c(Cl)c3)c2cc1NC(=O)N/N=C/CN1CCCCC1 | MTT | 72 h | 6.42 µM |
| O=C(NC(=S)Nc1ccccc1)c1ccc2ccccc2c1 | – | 48 h | 5.11 µM |
| c1cncc(-c2nc3ccccc3[nH]2)c1 | MTT | 48 h | > 100 µM |
| CSc1nc(/N=C/c2cccc(O)c2)n(-c2ccc(C(=O)O)cc2)n1 | MTT | – | 31.2 µM |
| FC(F)(F)c1cccc(Nc2ncnc3ccc(-c4ccc(CN5CCOCC5)cc4)cc23)c1 | MTT | 24 h | 4.05 µM |
| CC(C)C[C@H](NC(=O)[C@H](Cc1ccccc1)NC(=O)c1cnccn1)B(O)O | ATP luminescence | – | 0.0088 µM |
| CC1(C)[C@@H](O)CC[C@]2(C)[C@H]3C(=O)C=C4[C@@H]5C[C@@](C)(C(=O)O)CC[C@]5(C)CC[C@@]4(C)[C@]3(C)CC[C@@H]12 | MTT | 48 h | > 100 µM |
| O=[N+]([O-])c1ccc(-c2nc3ccccc3[nH]2)cc1 | MTT | 48 h | 27.2 µM |
| FC(F)(F)c1cccc(Nc2ncnc3ccc(-c4ccc5c(c4)OCO5)cc23)c1 | MTT | 24 h | 6.74 µM |
